Assay results pooled from the literature.
Target: RAC-gamma serine/threonine-protein kinase (AKT3, Homo sapiens, UniProt Q9Y243)

SMILES | assay | setting | quantity | result
Cc1nn(C)cc1-c1nc2c(N3CCN(Cc4ccc(Cl)cc4)CC3)c(Cl)cnc2[nH]1 | binding, competition with immobilised ligand | 1 µM | remaining binding | 100%
Cn1cncc1[C@](O)(COc1ccc(C#N)cc1-c1ccc(OC(F)(F)F)cc1)c1ccc(C#N)cc1 | cell-free assay, competition with immobilised ligand | 1 µM | remaining binding | 100%
COc1cc(Nc2ncc(F)c(Nc3ccc4c(n3)NC(=O)C(C)(C)O4)n2)cc(OC)c1OC | binding, competition with immobilised ligand | 10 µM | inhibition | 0%
Cn1cc(-c2cccc(N3CCc4c(sc5c4CC(C)(C)C5)C3=O)c2CO)cc(Nc2ccncn2)c1=O | enzyme activity, inhibitor | 1 µM | inhibition | 6%
COc1ncccc1-c1cnn2ccc(N3CCN(C(=O)OC(C)C)CC3)nc12 | binding, competition with immobilised ligand | 1 µM | remaining binding | 100%
Nc1ncc(-c2nc(N3CCOCC3)nc(N3CCOCC3)n2)c(C(F)F)n1 | binding, competition with immobilised ligand | 10 µM | remaining binding | 59%
O=c1[nH]c2ccccc2n1C1CCN(Cc2ccc(-c3[nH]c4cc5ncnc5cc4nc3-c3ccccc3)cc2)CC1 | cell-free assay | 0.5 µM | remaining signal | 103%
N#CC1(c2ccccn2)CCN(Cc2cc(C(=O)O)c(=O)n3ccccc23)CC1 | cell-free assay, competition with immobilised ligand | 1 µM | remaining binding | 100%
Cn1cc(-c2cc(F)cc(N3CCn4c(cc5c4CCCC5)C3=O)c2CO)cc(Nc2ccc(N3CCN(C4COC4)CC3)cn2)c1=O | enzyme activity, inhibitor | 0.1 µM | inhibition | 5%
CC(C)(C)c1cc(C=C(C#N)C#N)cc(Br)c1O | enzyme activity, inhibitor | 0.5 µM | remaining activity | 111%
